ChEMBL document CHEMBL1123888, “Aldosterone antagonists. 2. Synthesis and biological activities of 11,12-dehydropregnane derivatives” (J Med Chem, 1987)
The source made the active and inactive calls. The calls are words filed in the database; no cut-off is given here.

Assays:
[1] = target: T1, Mineralocorticoid receptor (Rattus norvegicus) (UniProt P22199); experiment: Displacement of [3]Aldosterone from mineralocorticoid receptor of rat renal cytosol at 0 degree Centigrade
T1 sequence (whole entry): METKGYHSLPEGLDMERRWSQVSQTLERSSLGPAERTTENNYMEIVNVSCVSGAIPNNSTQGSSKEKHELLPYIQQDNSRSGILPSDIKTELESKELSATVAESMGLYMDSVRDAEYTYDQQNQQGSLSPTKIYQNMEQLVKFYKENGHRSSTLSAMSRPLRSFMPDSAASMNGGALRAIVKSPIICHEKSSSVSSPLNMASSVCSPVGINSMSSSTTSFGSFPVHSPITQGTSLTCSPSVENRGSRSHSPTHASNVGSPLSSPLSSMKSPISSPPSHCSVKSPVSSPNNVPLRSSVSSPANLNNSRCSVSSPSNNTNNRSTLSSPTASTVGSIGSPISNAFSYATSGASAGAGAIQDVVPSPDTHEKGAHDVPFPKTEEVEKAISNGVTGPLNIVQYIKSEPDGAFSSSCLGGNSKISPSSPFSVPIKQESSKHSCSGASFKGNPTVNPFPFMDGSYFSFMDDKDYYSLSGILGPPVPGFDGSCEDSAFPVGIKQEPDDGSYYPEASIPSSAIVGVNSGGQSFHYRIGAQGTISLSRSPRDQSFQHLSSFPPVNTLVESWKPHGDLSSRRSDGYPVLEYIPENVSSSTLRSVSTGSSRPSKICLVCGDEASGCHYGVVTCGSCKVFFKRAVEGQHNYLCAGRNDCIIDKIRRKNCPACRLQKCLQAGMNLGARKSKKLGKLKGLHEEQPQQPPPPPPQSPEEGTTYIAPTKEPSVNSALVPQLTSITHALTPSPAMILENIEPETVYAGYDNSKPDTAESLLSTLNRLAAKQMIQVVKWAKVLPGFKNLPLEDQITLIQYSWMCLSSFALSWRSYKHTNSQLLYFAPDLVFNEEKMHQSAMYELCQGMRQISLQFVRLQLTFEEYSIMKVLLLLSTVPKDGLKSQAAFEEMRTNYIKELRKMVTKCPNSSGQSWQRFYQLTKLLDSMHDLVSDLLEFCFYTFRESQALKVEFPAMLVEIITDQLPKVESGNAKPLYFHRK
In short: (§1)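 Renal cytosol came from male Sprague-Dawley rats (4-8 weeks) adrenalectomized bilaterally 1 or 2 days earlier. It was incubated with various competitor concentrations and about 1 nM [3H]Ald for 42-48 h at 0 °C or 100-120 min at 25 °C. Bound and free steroid were separated by DCC.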

[2] = target: T1, Mineralocorticoid receptor (Rattus norvegicus); experiment: Relative binding affinity to the rat mineralocorticoid receptor determined in rat renal cytosol using [3]Ald as ligand; in short: as §1
[3] = target: T1, Mineralocorticoid receptor (Rattus norvegicus); experiment: Antagonist activity against Mineralocorticoid receptor was determined after subcutaneous administration in Male Sprague Dawley rats; format: functional, organism-based
In short: (§2)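 Male rats were bilaterally adrenalectomized (bioassay modified from Kagawa). Ald (1 µg/kg) was given sc, immediately followed by test compound in sesame oil sc or orally. Urine was collected from 2 to 6 h after steroid. Potency came from the urinary Na/K ratio of sample versus control, with 95% confidence limits.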

Rattus norvegicus = species on record: Rattus norvegicus; experiment: Displacement of [3H]promegestone from progestin receptor of rat uterine cytosol at 0 degree Centigrade
In short: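 Uteri from estradiol-primed rats supplied the cytosol. It was incubated with various competitor concentrations and about 1 nM [3H]promegestone for 16-20 h at 0 °C. Bound and free steroid were separated by DCC. RBA (progesterone = 100%) = 100 × ratio of the 50%-inhibition concentrations of standard and competitor.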

[4] = target: T1, Mineralocorticoid receptor (Rattus norvegicus); experiment: Antagonist activity against Mineralocorticoid receptor after subcutaneous administration in Male Sprague Dawley rats; (+) =positive; format: functional, organism-based; conditions: filed as antagonist; in short: as §2
[5] = target: T1, Mineralocorticoid receptor (Rattus norvegicus); experiment: Antagonist activity against Mineralocorticoid receptor after oral administration in Male Sprague Dawley rats; (+) =positive; format: functional, organism-based; conditions: filed as antagonist; in short: as §2
[6] = target: T1, Mineralocorticoid receptor (Rattus norvegicus); experiment: Relative binding affinity against mineralocorticoid receptor determined in rat renal cytosol using [3]Ald as ligand; in short: as §1
[7] = target: T2, Progesterone receptor (Rattus norvegicus) (UniProt Q63449); experiment: Relative binding affinity against progesterone receptor determined in rat […] cytosol using [3H]DHT as ligand
T2 sequence (whole entry): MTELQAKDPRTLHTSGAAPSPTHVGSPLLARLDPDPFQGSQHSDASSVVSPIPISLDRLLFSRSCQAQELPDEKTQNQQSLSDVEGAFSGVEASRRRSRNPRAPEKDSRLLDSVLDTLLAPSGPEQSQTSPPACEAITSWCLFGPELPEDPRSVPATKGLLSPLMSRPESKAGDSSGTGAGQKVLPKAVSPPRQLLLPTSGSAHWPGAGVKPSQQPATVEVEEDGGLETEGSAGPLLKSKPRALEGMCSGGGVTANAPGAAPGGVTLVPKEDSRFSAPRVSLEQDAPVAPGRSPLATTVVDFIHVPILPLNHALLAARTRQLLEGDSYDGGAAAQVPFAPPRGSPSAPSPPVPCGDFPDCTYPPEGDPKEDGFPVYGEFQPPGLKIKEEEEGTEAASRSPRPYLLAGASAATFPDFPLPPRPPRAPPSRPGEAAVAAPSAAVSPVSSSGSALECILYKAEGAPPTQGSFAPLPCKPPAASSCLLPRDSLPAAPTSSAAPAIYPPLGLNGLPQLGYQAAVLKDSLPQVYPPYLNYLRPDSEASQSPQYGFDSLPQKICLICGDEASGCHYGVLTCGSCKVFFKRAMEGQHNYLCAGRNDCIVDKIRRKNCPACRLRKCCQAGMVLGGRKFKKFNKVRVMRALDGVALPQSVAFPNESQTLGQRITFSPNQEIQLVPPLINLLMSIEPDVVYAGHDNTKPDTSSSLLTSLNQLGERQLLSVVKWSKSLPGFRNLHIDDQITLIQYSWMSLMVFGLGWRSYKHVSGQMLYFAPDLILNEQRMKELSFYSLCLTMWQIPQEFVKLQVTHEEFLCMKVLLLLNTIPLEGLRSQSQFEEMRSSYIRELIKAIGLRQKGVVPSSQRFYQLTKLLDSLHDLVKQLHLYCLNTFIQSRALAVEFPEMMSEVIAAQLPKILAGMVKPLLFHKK

[8] = target: T2, Progesterone receptor (Rattus norvegicus); experiment: Relative binding affinity against progesterone receptor in […]
[9] = target: T2, Progesterone receptor (Rattus norvegicus); experiment: In vivo relative Progestational activity in Male Sprague-Dawley rats was determined.; format: functional, organism-based
[10] = target: T1, Mineralocorticoid receptor (Rattus norvegicus); experiment: Agonist activity against Mineralocorticoid receptor was determined after subcutaneous administration in Male Sprague Dawley rats; (+) =positive; format: functional, organism-based; conditions: filed as agonist
[11] = target: T3, Androgen receptor (Rattus norvegicus) (UniProt P15207); experiment: Relative binding affinity against Androgen receptor in Male Sprague-Dawley rats
T3 sequence (whole entry): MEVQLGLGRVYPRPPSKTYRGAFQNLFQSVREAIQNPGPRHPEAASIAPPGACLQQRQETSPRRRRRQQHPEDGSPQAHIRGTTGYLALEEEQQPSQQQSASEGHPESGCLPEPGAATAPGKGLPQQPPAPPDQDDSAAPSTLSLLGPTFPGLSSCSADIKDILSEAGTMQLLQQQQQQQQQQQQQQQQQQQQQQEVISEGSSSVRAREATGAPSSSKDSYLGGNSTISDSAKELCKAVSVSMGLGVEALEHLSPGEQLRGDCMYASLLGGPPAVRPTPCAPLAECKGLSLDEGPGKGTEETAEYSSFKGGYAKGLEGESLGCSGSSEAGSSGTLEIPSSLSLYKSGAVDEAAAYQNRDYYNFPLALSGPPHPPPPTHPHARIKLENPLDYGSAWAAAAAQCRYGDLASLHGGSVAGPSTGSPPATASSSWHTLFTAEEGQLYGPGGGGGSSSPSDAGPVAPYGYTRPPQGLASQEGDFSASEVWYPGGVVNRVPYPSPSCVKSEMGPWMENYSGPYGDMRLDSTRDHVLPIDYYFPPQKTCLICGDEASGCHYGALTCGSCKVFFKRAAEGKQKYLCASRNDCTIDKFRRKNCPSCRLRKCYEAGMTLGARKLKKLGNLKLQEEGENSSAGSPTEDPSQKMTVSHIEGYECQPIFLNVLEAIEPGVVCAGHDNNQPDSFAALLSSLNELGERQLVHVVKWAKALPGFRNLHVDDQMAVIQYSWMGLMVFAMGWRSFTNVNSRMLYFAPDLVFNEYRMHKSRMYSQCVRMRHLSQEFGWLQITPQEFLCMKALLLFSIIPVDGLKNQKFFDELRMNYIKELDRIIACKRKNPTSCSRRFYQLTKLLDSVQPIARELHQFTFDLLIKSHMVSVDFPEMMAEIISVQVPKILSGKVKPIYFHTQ
In short: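 Rat ventral prostate cytosol from 4-8-week-old rats castrated 1 day earlier. Incubated with various competitor concentrations and about 1 nM [3H]DHT or [3H]methyltrienolone for 16-20 h at 0 °C. Bound and free steroid separated by dextran-coated charcoal.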

[12] = target: T3, Androgen receptor (Rattus norvegicus); experiment: In vivo relative androgenic activity in Male Sprague-Dawley rats; format: functional, organism-based
[13] = target: T1, Mineralocorticoid receptor (Rattus norvegicus); experiment: Relative anti-mineralocorticoid potency compared to Spironolactone after oral administration; format: functional, organism-based; in short: as §2

CC12CCC(=O)C=C1CCC1C2C=CC2(C)C1C1CC1[C@@]21CCC(=O)O1 (stereo not given in full)
RBA [1]: 310% | RBA [2]: 650%

CC(=O)S[C@@H]1CC2=CC(=O)CC[C@]2(C)[C@H]2CC[C@@]3(C)[C@@H](CC[C@@]34CCC(=O)O4)[C@H]12
Activity [3]: inactive | RBA (Rattus norvegicus): 2.6% | Activity [4]: Antagonist | Activity [5]: Antagonist | RBA [2]: 15% | RBA [6]: 3.2%

CC12CCC(=O)C=C1C1CC1C1C2C=CC2(C)C1C1CC1[C@@]21CCC(=O)O1 (stereo not given in full)
Activity [3]: inactive | RBA (Rattus norvegicus): 540% | RBA [1]: 300% | RBA [2]: 760%

CC12CCC(=O)C=C1C=CC1C2C=CC2(C)C1C1CC1[C@@]21CCC(=O)O1 (stereo not given in full)
Activity [3]: inactive | RBA [1]: 290% | RBA [2]: 320% | RBA [7]: 210%

CC(=O)[C@H]1CC[C@H]2[C@@H]3CCC4=CC(=O)CC[C@]4(C)[C@H]3CC[C@]12C
RBA [8]: 100% | Relative activity [9]: 1

CC12C=CC(=O)C=C1CCC1C2C=CC2(C)C1CC[C@@]21CCC(=O)O1 (stereo not given in full)
Activity [10]: Agonist | Activity [3]: inactive | RBA (Rattus norvegicus): 7.5% | RBA [2]: 71% | RBA [6]: 120%

C[C@]12CC[C@H]3[C@@H](CCC4CC(=O)CC[C@@H]43)[C@@H]1CC[C@@H]2O (stereo not given in full)
relative binding affinity (RBA) [11]: 59 | Relative activity [12]: 0.1

CC(=O)[C@H]1CC[C@H]2[C@@H]3CCC4=CC(=O)CC[C@]4(C)[C@H]3C=C[C@]12C
relative binding affinity (RBA) [8]: 220 | Relative activity [9]: 3

CC12CCC(=O)C=C1CCC1C2C=CC2(C)C(O)CCC12 (stereo not given)
relative binding affinity (RBA) [11]: 120 | Relative activity [12]: 0.7

CC(C)(C)C(=O)S[C@@H]1CC2=CC(=O)CCC2(C)C2C=CC3(C)C(CC[C@@]34CCC(=O)O4)C21 (stereo not given in full)
RBA [1]: 46% | Activity [4]: Antagonist | RBA [2]: 42% | RBA [7]: 38%

CC(=O)S[C@@H]1CC2=CC(=O)C=CC2(C)C2C=CC3(C)C(CC[C@@]34CCC(=O)O4)C21 (stereo not given in full)
Activity [3]: inactive | Relative potency [13]: 0.77 | Activity [4]: Antagonist | Activity [5]: Antagonist | RBA [2]: 71% | RBA [6]: 23% | RBA [7]: 3.9%
